{"source": "ChEMBL document CHEMBL4732155", "about": "(Eur J Med Chem, 2021)", "key": {"[1]": {"assay": "Effect on AUP1 expression in human HCT-116 cells at 30 uM measured after 6 hrs by LC-MS/MS analysis relative to control", "type": "functional", "how_it_was_run": "(§1)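 HCT116 cells treated 6 h with DMSO, 15 μM or 30 μM compound, then pelleted. Peptides (1 μg) separated on a 25 cm C18 nano-column with a 136 min gradient and analysed by label-free LC-MS/MS on an Orbitrap Eclipse. Searched against the UniProt human database and quantified from normalized abundance. Two independent biological replicates per group; log2 fold change versus DMSO, p < 0.05.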"}, "[2]": {"target": "T1, Transitional endoplasmic reticulum ATPase (Homo sapiens, UniProt P55072)", "T1 sequence (P55072 2-806 limits assumed)": "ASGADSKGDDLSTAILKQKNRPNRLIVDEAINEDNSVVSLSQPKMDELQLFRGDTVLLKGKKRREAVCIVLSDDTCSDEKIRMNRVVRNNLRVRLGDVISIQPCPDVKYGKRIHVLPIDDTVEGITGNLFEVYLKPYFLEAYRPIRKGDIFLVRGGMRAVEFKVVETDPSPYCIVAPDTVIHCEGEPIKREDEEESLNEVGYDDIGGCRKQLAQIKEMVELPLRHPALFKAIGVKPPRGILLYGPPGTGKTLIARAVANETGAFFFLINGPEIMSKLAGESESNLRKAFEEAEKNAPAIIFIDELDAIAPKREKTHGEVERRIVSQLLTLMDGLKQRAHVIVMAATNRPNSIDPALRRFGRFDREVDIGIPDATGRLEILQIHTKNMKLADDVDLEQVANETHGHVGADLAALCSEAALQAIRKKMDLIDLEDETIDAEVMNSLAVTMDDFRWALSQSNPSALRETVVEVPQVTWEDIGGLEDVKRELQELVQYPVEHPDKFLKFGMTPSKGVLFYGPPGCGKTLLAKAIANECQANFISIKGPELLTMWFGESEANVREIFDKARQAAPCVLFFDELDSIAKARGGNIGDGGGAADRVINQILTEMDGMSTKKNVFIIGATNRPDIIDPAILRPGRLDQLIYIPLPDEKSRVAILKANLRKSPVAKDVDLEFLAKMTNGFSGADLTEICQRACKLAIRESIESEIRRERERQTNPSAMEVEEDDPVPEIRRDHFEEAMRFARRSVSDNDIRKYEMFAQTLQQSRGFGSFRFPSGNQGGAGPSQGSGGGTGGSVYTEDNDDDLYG", "assay": "Inhibition of His6-tagged p97 (unknown origin) expressed in Escherichia coli BL21 (DE3) assessed as reduction in ATPase activity measured after 60 mins in presence of cysteine by biomol green reagent based assay", "how_it_was_run": "(§2)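 His6-p97 expressed in E. coli BL21(DE3), purified by Ni-NTA and gel filtration (500–600 kDa fractions, ≥95% pure). Phosphate read by Biomol Green at 635 nm. Eight-dose titrations; IC50 from six replicates. Thiol tests added DTT or cysteine during preincubation.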"}, "[3]": {"assay": "Effect on KNTC1 expression in human HCT-116 cells at 15 uM measured after 6 hrs by LC-MS/MS analysis relative to control", "type": "functional", "how_it_was_run": "as §1"}, "[4]": {"assay": "Effect on EPPK1 expression in human HCT-116 cells at 30 uM measured after 6 hrs by LC-MS/MS analysis relative to control", "type": "functional", "how_it_was_run": "as §1"}, "RPMI-8226": {"test_system": "RPMI-8226", "assay": "Antiproliferative activity against human RPMI-8226 cells after 48 hrs by celltiter-glo luminescence assay", "type": "functional, cell-based", "conditions": "RPMI-8226, 48 h"}, "[5]": {"assay": "Effect on PRKRIR expression in human HCT-116 cells at 30 uM measured after 6 hrs by LC-MS/MS analysis relative to control", "type": "functional", "how_it_was_run": "as §1"}, "[6]": {"assay": "Effect on PLEC expression in human HCT-116 cells at 30 uM measured after 6 hrs by LC-MS/MS analysis relative to control", "type": "functional", "how_it_was_run": "as §1"}, "[7]": {"target": "T1, Transitional endoplasmic reticulum ATPase", "assay": "Irreversible inhibition of p97 in human HeLa cells assessed as reduction in p97-dependent reporter substrate UbG76V-GFP degradation preincubated followed by washout and measured after 17 hrs by luciferase reporter gene assay", "type": "cell-based", "conditions": "in the assay text read “GFP fluorescence assay” for “luciferase reporter gene assay”", "how_it_was_run": "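HeLa cells expressing UbG76V-GFP/ODD-Luc, 5000 cells/well in DMEM with 2.5% FBS. Pretreated with 4 μM MG132 for 60 min at 37 °C, PBS-washed, then given cycloheximide plus compound for 120 min. After washout, GFP decay followed in cycloheximide for an additional 17 h. GFP read by high-content imaging; luciferase read with D-luciferin; quadruplicates.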"}, "[8]": {"assay": "Inhibition of yeast Cdc48 assessed as reduction in ATPase activity measured after 60 mins by biomol green reagent based assay", "set-up": "species or system Saccharomyces cerevisiae", "how_it_was_run": "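Incubation ran 60 min at room temperature and was stopped with Biomol Green. Phosphate was read as absorbance at 635 nm. IC50 came from an eight-dose titration, six replicates.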"}, "[9]": {"assay": "Inhibition of His6-tagged p97 C522T mutant (unknown origin) expressed in Escherichia coli BL21 (DE3) assessed as reduction in ATPase activity measured after 60 mins by biomol green reagent based assay", "set-up": "species or system Homo sapiens", "how_it_was_run": "as §2"}, "[10]": {"target": "T1, Transitional endoplasmic reticulum ATPase", "assay": "Inhibition of His6-tagged p97 (unknown origin) expressed in Escherichia coli BL21 (DE3) assessed as reduction in ATPase activity measured after 60 mins in presence of DTT by biomol green reagent based assay", "how_it_was_run": "as §2"}, "[11]": {"assay": "Effect on GOLGA3 expression in human HCT-116 cells at 30 uM measured after 6 hrs by LC-MS/MS analysis relative to control", "type": "functional", "how_it_was_run": "as §1"}, "HeLa": {"test_system": "HeLa", "assay": "Antiproliferative activity against human HeLa cells after 48 hrs by celltiter-glo luminescence assay", "type": "functional, cell-based"}, "[12]": {"assay": "Effect on PRKRIR expression in human HCT-116 cells at 15 uM measured after 6 hrs by LC-MS/MS analysis relative to control", "type": "functional", "how_it_was_run": "as §1"}, "[13]": {"assay": "Effect on PLEC expression in human HCT-116 cells at 15 uM measured after 6 hrs by LC-MS/MS analysis relative to control", "type": "functional", "how_it_was_run": "as §1"}, "[14]": {"assay": "Effect on BRCC3 expression in human HCT-116 cells at 15 uM measured after 6 hrs by LC-MS/MS analysis relative to control", "type": "functional", "how_it_was_run": "as §1"}, "[15]": {"assay": "Selectivity ratio of IC50 for inhibition of proteasomal turnover of p97-independent ODD-luciferase reporter substrate in human HeLa cells to IC50 for inhibition of p97 in human HeLa cells assessed as reduction in proteasomal turnover of p97-dependent reporter substrate UbG76V-GFP", "how_it_was_run": "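HeLa cells stably carrying both UbG76V-GFP and ODD-Luc, in DMEM with 2.5% FBS, received 4 μM MG132 for 60 min at 37°C. After PBS washes they got cycloheximide plus compound for 120 min at 37°C. GFP was read by confocal imaging, then luminescence after D-luciferin (10 min, r.t.). IC50s for each reporter came from quadruplicates.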"}, "[16]": {"target": "T1, Transitional endoplasmic reticulum ATPase", "assay": "Binding affinity to His6-tagged p97 (unknown origin) expressed in Escherichia coli BL21 (DE3) assessed as Cys522-adduct formation by tandem mass spectrometry"}, "[17]": {"assay": "Effect on LAMP1 expression in human HCT-116 cells at 30 uM measured after 6 hrs by LC-MS/MS analysis relative to control", "type": "functional", "how_it_was_run": "as §1"}, "[18]": {"assay": "Effect on ZFAND1 expression in human HCT-116 cells at 30 uM measured after 6 hrs by LC-MS/MS analysis relative to control", "type": "functional", "how_it_was_run": "as §1"}, "HCT-116": {"test_system": "HCT-116", "assay": "Antiproliferative activity against CB-5083-resistant human HCT-116 cells after 48 hrs by celltiter-glo luminescence assay", "type": "functional, cell-based", "how_it_was_run": "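CellTiter-Glo viability in HCT116 lines carrying resistance mutations in p97 (CB-5083-resistant: D649A/T688A; NMS-873-resistant: A530T). Cells seeded at 750 or 3000/well within the linear range of a per-line standard curve, in DMEM with 5% FBS. Treated 24 h after seeding with eight three-fold dilutions for 48 h. IC50 from percent growth versus DMSO control; mean ± SEM of four replicate experiments.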"}}, "note": "Active and inactive are the calls of the source. No cut-off for these calls is given here."}
{"compound": "C=CC(=O)Nc1ncnc2c1c(-c1ccccc1)nn2C(C)(C)C", "values": [{"measurement": "log2FC", "setting": "[1]", "result": -0.43}, {"measurement": "inhibition", "setting": "[2]", "result": "Active"}, {"measurement": "log2FC", "setting": "[3]", "result": -0.43}, {"measurement": "log2FC", "setting": "[4]", "result": 0.64}, {"measurement": "IC50", "setting": "RPMI-8226", "result": 3.4, "unit": "µM"}, {"measurement": "log2FC", "setting": "[5]", "result": 0.68}, {"measurement": "log2FC", "setting": "[6]", "result": 0.58}, {"measurement": "inhibition", "setting": "[7]", "result": "Active"}, {"measurement": "IC50", "setting": "[8]", "result": 376, "unit": "µM"}, {"measurement": "IC50", "setting": "[9]", "result": 82, "unit": "µM"}, {"measurement": "inhibition", "setting": "[10]", "result": "Active"}, {"measurement": "log2FC", "setting": "[11]", "result": -0.7}, {"measurement": "IC50", "setting": "HeLa", "result": 6.1, "unit": "µM"}, {"measurement": "log2FC", "setting": "[12]", "result": 0.69}, {"measurement": "log2FC", "setting": "[13]", "result": 0.33}, {"measurement": "log2FC", "setting": "[14]", "result": 0.94}, {"measurement": "Selectivity ratio", "setting": "[15]", "result": 20}, {"measurement": "Activity", "setting": "[16]", "result": "Active"}, {"measurement": "log2FC", "setting": "[17]", "result": -0.66}, {"measurement": "log2FC", "setting": "[18]", "result": 0.42}, {"measurement": "Activity", "setting": "HCT-116", "result": "Active"}]}
